Source: PubChem BioAssay (several laboratories)
STAT3 act-1: IL-6 driven STAT3 reporter potentiators, primary screen, U3A cells, luciferase, luminescence, MLSCN library; 190,000 compounds, 0.91% hits; activation (% of control), % at 5.6 µM; AID 871, 2007; IL-6 STAT3-luciferase reporter; 100% = signal with IL-6 EC80 alone;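 active = activation above the screen-wide mean of compound activation plus 3 SD, cut at about 130% in these data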;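 note: 0% = background luminescence of wells with medium and substrate only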
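Test system: human U3A cells carrying STAT3-luciferase construct; control set: IL-6-only wells as 100% reference; timing: compound pre-incubation 1 h before IL-6, then 6 h stimulation at 37 °C; also added: IL-6 stimulus at 33 ng/mL final; evaluation: % activation versus median of IL-6-stimulated wells; detection: reporter luminescence signal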
NF-kB expr up: activators of NF-kB expression in neurons, primary screen, cell-based, HTS; 190,000 compounds, 1.6% hits; fold change at 12.5 µM; AID 1239, 2008; human neuronal cells, NF-kB reporter expression; hits give high values; in the data active = fold change above about 3.3
STAT3 inh: IL-6 driven STAT3 reporter inhibitors, primary screen, U3A cells, luciferase, luminescence, MLSCN library | 190,000 compounds, 0.89% hits | IL-6 STAT3-luciferase reporter; host cell line lacks STAT1 | inhibition, % at 5.5 µM;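 active = inhibition above the mean inhibition across all screened compounds plus 3 SD, cut at about 44% in these data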;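 note: 0% = DMSO only wells and 100% = 100 µM nifuroxazide control wells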
STAT1 inh: STAT1 signaling inhibitors, primary screen, cell-based, HTS, luciferase reporter; 200,000 compounds, 0.35% hits; NIH 3T3 STAT1-luciferase reporter, IFN-gamma, luminescence; inhibition, % at 5.5 µM;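 active = inhibition above a set limit, the mean inhibition across all tested compounds plus 3 SD, cut at about 34% in these data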;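 note: 0% = IFN-gamma with DMSO and 100% = IFN-gamma with 300 µM nifuroxazide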
STAT1 act-1: STAT1 signaling activators, primary screen, cell-based, HTS, luciferase reporter. activation (% of control), % at 5.5 µM. NIH 3T3 STAT1-luciferase reporter, IFN-gamma, luminescence; 100% = IFN-gamma alone, no compound. 200,000 compounds, 2.6% hits;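 active = activation above the screen-wide mean activation plus 3 SD, cut at about 130% in these data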;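 note: raw ratio to IFN-gamma control signal so 100% means no change and 0% no light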
APP 5'UTR act: activators of APP 5'UTR luciferase reporter, primary screen, SH-SY5Y cells; SH-SY5Y APP 5'UTR luciferase reporter, luminescence; zero percent = DMSO vehicle wells; activation, % at 2 µM; 190,000 compounds, 1% hits; AID 1276, 2008;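 active = activation above a set limit, based on mean plus 3 SD of controls, cut at about 140% in these data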
STAT3 act-2: STAT3 reporter potentiators, retest of hits, confirmation, U3A cells, luciferase, luminescence. shares compounds with STAT3 act-1. IL-6 potentiation; U3A cells lack STAT1; 100 means same as IL-6 alone. potentiation (% of control), % at 5.7 µM. 1,200 compounds, 64% hits;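 active = percent activation of the STAT3 luciferase reporter above a set limit taken from the earlier primary screen, cut at about 130% in these data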;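 note: 0% = background signal of medium plus substrate and 100% = median of IL-6 with DMSO wells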
NFkB act 2: NF-kB reporter activators in human cells, counter-screen for STAT3 activator project | activation (% of control), % at 5.7 µM | 1,200 compounds, 11% hits | shares compounds with STAT3 act-1 | NF-kappaB reporter activation; in the data active = activation above about 120%;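 note: reporter induced by TNF-alpha stimulation; 100% = median of stimulated DMSO wells and 0% = no signal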
STAT1 act-2: STAT1 reporter activators, IFN-gamma induced, counter-screen for STAT3 activator project, cell-based, NIH 3T3, luciferase luminescence. shares compounds with STAT3 act-1. AID 1318, 2008. 1,200 compounds, 13% hits. activation (% of control), % at 5.7 µM. NIH 3T3 STAT1-luciferase reporter;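 active = activation above the solvent-only control well mean plus 3 SD, set per screening run, cut at about 120% in these data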;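 note: 100% = IFN-gamma with DMSO median signal so 100% means no change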
* hit, by the source's call. Only some compounds are listed: those with a hit (about 5.1% of all), similar ones and a draw of the others.

What do the screens show for `COc1ccc(-n2c(SCC(=O)NCc3ccco3)nc3c([nH]c4ccccc43)c2=O)cc1`?
STAT3 act-1: 154*; NF-kB expr up: 1; STAT3 inh: -54; STAT1 inh: 17; STAT1 act-1: 84; APP 5'UTR act: 11; STAT3 act-2: 137*; NFkB act 2: 104; STAT1 act-2: 106

How did Clc1ccc(C2Nc3ccccc3-n3cccc32)cc1 (stereo not given) do in these assays?
STAT3 act-1: 166*; NF-kB expr up: 0.98; STAT3 inh: -73; STAT1 inh: 5; STAT1 act-1: 96; APP 5'UTR act: 5; STAT3 act-2: 160*; NFkB act 2: 113; STAT1 act-2: 114

What do the screens show for `COc1ccccc1-c1nnc(SCC(=O)NC2CCCCC2)o1`?
STAT3 act-1: 163*; NF-kB expr up: 0.97; STAT3 inh: -70; STAT1 inh: 0; STAT1 act-1: 100; APP 5'UTR act: 17; STAT3 act-2: 146*; NFkB act 2: 97; STAT1 act-2: 97

What do the screens show for `Cc1ccccc1OCC(=O)Nc1cccc2nsnc12`?
STAT3 act-1: 150*; NF-kB expr up: 1.2; STAT3 inh: -57; STAT1 inh: 8; STAT1 act-1: 86; APP 5'UTR act: 3; STAT3 act-2: 129; NFkB act 2: 110; STAT1 act-2: 107

Results for CN(C)c1ccc(C(=O)n2nnc3ccccc32)cc1 ?
STAT3 act-1: 94; NF-kB expr up: 2; STAT3 inh: 8; STAT1 inh: 18; STAT1 act-1: 88; APP 5'UTR act: -6

Results for CC1=C(C(=O)OCC2CCCO2)C(c2coc3ccccc3c2=O)C2=C(CCCC2=O)N1 (stereo not given) ?
STAT3 act-1: 143*; NF-kB expr up: 0.98; STAT3 inh: -36; STAT1 inh: -7; STAT1 act-1: 107; APP 5'UTR act: 10; STAT3 act-2: 161*; NFkB act 2: 102; STAT1 act-2: 108

Results for Cc1ccc(C(=O)/C=C/c2ccccc2[N+](=O)[O-])cc1 ?
STAT3 act-1: 138*; NF-kB expr up: 0.92; STAT3 inh: -36; STAT1 inh: -24; STAT1 act-1: 120; APP 5'UTR act: 35; STAT3 act-2: 162*; NFkB act 2: 121*; STAT1 act-2: 125*

Results for Oc1ccc(Cl)cc1-c1cc(-c2ccccc2)n[nH]1 ?
STAT3 act-1: 148*; NF-kB expr up: 1.8; STAT3 inh: -52; STAT1 inh: -12; STAT1 act-1: 111; APP 5'UTR act: 36; STAT3 act-2: 142*; NFkB act 2: 114; STAT1 act-2: 125*

Results for Fc1ccc(CSc2nc3ncccc3[nH]2)cc1 ?
STAT3 act-1: 91; NF-kB expr up: 1.5; STAT3 inh: 19; STAT1 inh: -3; STAT1 act-1: 103; APP 5'UTR act: 27

Results for COc1ccc(/C=c2\sc3nc(-c4ccccc4OC)nn3c2=O)c(OC)c1 ?
STAT3 act-1: 156*; NF-kB expr up: 0.99; STAT3 inh: -63; STAT1 inh: 0; STAT1 act-1: 100; APP 5'UTR act: 11; STAT3 act-2: 129; NFkB act 2: 98; STAT1 act-2: 96

Results for O=C(COC(=O)c1ccccc1F)Nc1cccnc1Cl ?
STAT3 act-1: 93; NF-kB expr up: 1.4; STAT3 inh: 11; STAT1 inh: -4; STAT1 act-1: 102; APP 5'UTR act: 22

How did N#C/C(=C\c1ccc([N+](=O)[O-])o1)c1nc2ccccc2[nH]1 do in these assays?
STAT3 act-1: 105; NF-kB expr up: 1.5; STAT3 inh: -7; STAT1 inh: 18; STAT1 act-1: 84; APP 5'UTR act: -97

Results for O=[N+]([O-])c1cc(Cl)cc(/C=N/Nc2nc3ccccc3s2)c1O ?
STAT3 act-1: 128; NF-kB expr up: 1; STAT3 inh: -29; STAT1 inh: -17; STAT1 act-1: 113; APP 5'UTR act: 22

What do the screens show for `Cc1cccc(/C=N/NC(=O)C(C)Nc2cccc3ccccc23)n1` (stereo not given)?
STAT3 act-1: 164*; NF-kB expr up: 2.3; STAT3 inh: -75; STAT1 inh: -1; STAT1 act-1: 107; APP 5'UTR act: 14; STAT3 act-2: 139*; NFkB act 2: 94; STAT1 act-2: 97

What do the screens show for `COc1cc(OC)cc(C(=O)Oc2ccc(/C=N/Nc3nc4ccccc4s3)cc2OC)c1`?
STAT3 act-1: 148*; NF-kB expr up: 1.7; STAT3 inh: -51; STAT1 inh: -23; STAT1 act-1: 121; APP 5'UTR act: 115; STAT3 act-2: 151*; NFkB act 2: 97; STAT1 act-2: 155*

What do the screens show for `Cc1nc2cc(-c3ccc(Cl)cc3)nn2c(NCCN(C)C)c1C`?
STAT3 act-1: 151*; NF-kB expr up: 1.8; STAT3 inh: -47; STAT1 inh: -10; STAT1 act-1: 108; APP 5'UTR act: 76; STAT3 act-2: 183*; NFkB act 2: 117; STAT1 act-2: 120*

How did CCNC(=S)N1CCn2c(nc3ccccc32)C1 do in these assays?
STAT3 act-1: 96; NF-kB expr up: 0.97; STAT3 inh: 2; STAT1 inh: -9; STAT1 act-1: 108; APP 5'UTR act: 18

Results for COc1ccccc1C(=O)Nc1cc2ccccc2oc1=O ?
STAT3 act-1: 184*; NF-kB expr up: 2.3; STAT3 inh: -87; STAT1 inh: -22; STAT1 act-1: 121; APP 5'UTR act: 16; STAT3 act-2: 192*; NFkB act 2: 135*; STAT1 act-2: 166*

How did COc1cc(C(=O)Nc2ccc3c(c2)OCCO3)ccc1OC(C)C do in these assays?
STAT3 act-1: 100; NF-kB expr up: 2; STAT3 inh: 3; STAT1 inh: -24; STAT1 act-1: 122; APP 5'UTR act: 46

Results for COCC(=O)N(CCc1ccc(OC)c(OC)c1)Cc1cc2cc(C)ccc2nc1Cl ?
STAT3 act-1: 85; NF-kB expr up: 0.96; STAT3 inh: 23; STAT1 inh: 8; STAT1 act-1: 90; APP 5'UTR act: 5
